IMP-1 inh: inhibitors of Pseudomonas aeruginosa IMP-1 metallo-beta-lactamase | inhibition, % at 5.6 µM | purified IMP-1, nitrocefin hydrolysis, epi-absorbance fluorescence | 290,000 tested, 0.45% active;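 active means inhibition above the mean plus 3 SD of all compounds in the same screening run, cut at about 4.5% in these data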
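System: Purified recombinant IMP-1 metallo-beta-lactamase enzyme | Measured by: Fluorescence quenching readout, ex 480/em 530 nm | Replication: Singlicate | Incubation: 15 min preincubation plus 25 min reaction at 25 °C | Evaluation: Percent inhibition from optical density relative to buffer-blank wells | Benchmarks: DMSO with and without IMP-1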
697 NFkB inh: lowers PMA/ionomycin-induced NF-kB signal in 697 B cells. inhibition, % at 4 µM. 330,000 tested, 0.33% active. AID 435022. 697 B-cell NF-kB luciferase reporter, 16 h; in the data active means inhibition above about 35%
VIM-2 inhibitor: blocks Pseudomonas aeruginosa VIM-2 metallo-beta-lactamase. purified VIM-2, nitrocefin hydrolysis, epi-absorbance fluorescence. inhibition, % at 5.6 µM. 290,000 tested, 0.89% active. AID 1527;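 active means inhibition above the mean of all tested compounds plus 3 SD, cutoff set per screening run, cut at about 7.5% in these data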;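 further: red hydrolysis product quenches plate fluorescence so inhibitors raise well fluorescence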
aSyn UTR inh: 5' untranslated region of α-synuclein, MLPCN primary screen. alpha-synuclein 5'UTR reporter, inhibitor activity. inhibition, % (tested at 7.5 µM). 300,000 tested, 0.82% active. AID 1813; in the data active means inhibition above about 60%; inconclusive means no clear call, values can overlap the other calls;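 further: H4 neuroglioblastoma cells stably carrying SNCA 5'UTR luciferase fusion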
Mdm2-MdmX inh: human Mdm2/MdmX binding inhibition | O15151+Q00987 | SaOS-2 split-luciferase Mdm2/MdmX complementation, luminescence | inhibition, % at 8 µM | 330,000 tested, 3% active | AID 485346;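 active means inhibition of at least 50% at 8 µM in the primary screen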
Jurkat NFkB inh: lowers PMA/ionomycin-induced NF-kB signal in Jurkat cells; AID 435003; inhibition, % at 4 µM; PMA/ionomycin-induced NF-kB luciferase reporter, luminescence; 330,000 tested, 0.53% active; in the data active means inhibition above about 50%
Mdm2 MdmX conf: confirmation of human Mdm2/MdmX interaction inhibitors. inhibition, % at 8 µM. AID 489028. 10,000 tested, 55% active. shares compounds with Mdm2-MdmX inh. Mdm2-MdmX binding, luminescent assay; in the data active means inhibition above about 40%
Full FLuc ctr: full-length luciferase inhibition in Mdm2/MdmX counter-screen. shares compounds with Mdm2-MdmX inh. SaOS-2 full-length luciferase counterscreen, luminescence. inhibition, % at 8 µM. 6,200 tested, 77% active. AID 504607;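 active means mean inhibition at 8 µM reaching about 37%, which flags the compound as non-specific, limit read from the data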;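 further: p53-null SaOS-2 cells with luciferase driven by a doxycycline-inducible promoter; compound on cells about two nights before reading with doxycycline added after day one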
Hits are given with their value; 0 = inactive; ? = inconclusive; - = no result shown. Most compounds without a hit are left out; they make up all but 4.7% or so of the library.

SMILES	IMP-1 inh	697 NFkB inh	VIM-2 inhibitor	aSyn UTR inh	Mdm2-MdmX inh	Jurkat NFkB inh	Mdm2 MdmX conf	Full FLuc ctr
Oc1ccccc1Nc1nc(NCc2ccccc2)c2ccccc2n1	0	0	0	0	83	0	0	-
Cc1ccc(C)c(NC(=O)/C(C#N)=C/c2cn(CC(=O)NCc3ccco3)c3ccccc23)c1	0	0	0	?	92	0	78	89
CCN1C(=O)[C@H]2[C@@H](c3ccc(-c4cccc(Cl)c4)c(OC)c3)N3CCC[C@@]3(C(=O)OC)[C@H]2C1=O	-	0	-	-	0	0	-	-
O=[N+]([O-])c1ccccc1C1Nc2cccc3cccc(c23)N1	0	0	0	0	93	0	42	0
CCCCCN(C(=O)CCC(=O)OCc1cccc(C)c1)c1c(N)n(CCCC)c(=O)[nH]c1=O	-	0	-	0	0	0	-	-
O=C(CN1CCCc2ccccc21)N/N=C/c1ccccc1O	0	0	0	0	77	0	63	0
O=C(COC(=O)CNS(=O)(=O)c1ccc(Cl)cc1)NC1CCCCC1	-	0	-	-	0	0	-	-
COc1ccc(Nc2oc(COc3ccc(OC)cc3)nc2C#N)cc1	0	0	0	77.9	63.2	0	80.0	59.3
O=C(COC(=O)c1ccccc1C(=O)c1ccc(Cl)c([N+](=O)[O-])c1)NC1CC1	0	0	0	0	100	0	96	52
Cc1ccnc(NCc2ccc(Cl)cc2)c1	0	0	0	0	0	0	-	-
CC1(C)CC[C@@]23CC[C@]4(C)[C@@](OC2=O)(C3C1)[C@H]1O[C@H]1C1[C@@]2(C)CC[C@H](O)C(C)(C)C2CC[C@]14C (some centres not stated)	-	0	-	0	75	0	0	-
COc1cccc(/C=N/Nc2cc(N3CCOCC3)ncn2)c1O	0	0	0	72.2	73.4	0	61.4	63.2
COc1cc([N+](=O)[O-])cc(/C=N/NC(=O)Cn2nccc2C)c1O	0	0	0	0	0	0	-	-
COc1ccc(C(=O)NNC(=O)C(NC(=O)c2ccccc2NC(=O)c2ccco2)C(C)C)cc1 (configuration not stated)	0	0	0	0	0	0	-	-
O=C(Nc1ccc(Oc2ncnc3cc(Cl)ccc23)nc1)c1cccs1	0	0	0	0	78	0	73	102
O=C(Oc1cc(=O)oc2ccccc12)c1ccccc1	0	0	0	0	0	0	-	-
CCOc1cc(N2CCOCC2)c(OCC)cc1NC(=O)COC(=O)c1cc2ccccc2cc1O	0	0	0	0	0	0	-	-
Cc1ccc(S(=O)(=O)NCC(=O)OCCOc2cccc(Cl)c2)cc1	-	0	-	-	0	0	-	-
Cc1nnc2ccc(-c3ccc(NS(=O)(=O)c4ccc(F)cc4F)cc3)nn12	-	0	-	0	0	0	-	-
O=c1oc2ccccc2c2c1C(c1ccc(Cl)cc1)Nc1ccc3ccccc3c1-2 (configuration not stated)	0	0	0	0	0	0	-	-
CN1CCN(CCOC2Cc3ccccc3Sc3ccc(Cl)cc32)CC1 (configuration not stated)	0	0	0	0	59.6	0	0	-
OC(CNCCc1ccccc1)COc1ccc(OCC(O)CNCCc2ccccc2)cc1 (configuration not stated)	0	0	0	107.5	98.6	0	75.7	47.0
Cc1oc(C)c2c(=O)ccc3c(c12)OC(N)=C(C#N)C3c1ccccc1Cl (configuration not stated)	0	0	0	-	0	0	-	-
O=C(NCCN1CCOCC1)c1cccc(S(=O)(=O)N(Cc2ccccc2)c2ccccc2)c1	-	0	-	0	0	0	-	-
Cc1cccc2c1-c1sc(C(=O)NCCCN3CCCC(C)C3)cc1CO2 (configuration not stated)	0	0	0	69	67	0	49	59
SMILES	IMP-1 inh	697 NFkB inh	VIM-2 inhibitor	aSyn UTR inh	Mdm2-MdmX inh	Jurkat NFkB inh	Mdm2 MdmX conf	Full FLuc ctr
CCCCNS(=O)(=O)c1ccc2nc(-c3cccnc3)cc(C(=O)NCCCN(CC)CC)c2c1	0	0	0	0	0	0	-	-
COc1ccc(S(=O)(=O)N2CCN(C(c3ccccc3)c3ccccc3)CC2)cc1NC(C)=O	0	0	0	0	0	0	-	-
CC(C)(C)OC(=O)NCCCCCNC(=O)c1nc[nH]c1C(=O)NCC(=O)OCc1ccccc1	-	0	-	-	66	0	46	50
O=C(CCl)Nc1cccc(S(=O)(=O)NC2=NCCC2)c1	0	0	0	0	53.5	0	43.8	68.2
Cc1ccsc1CN(C)CC(=O)Nc1ccccc1C(=O)NC1CC1	-	0	-	-	0	0	-	-
N#Cc1ccccc1OCC(=O)OCC(=O)N1CCN(C(=O)c2ccco2)CC1	0	0	0	0	0	0	-	-
Cc1cccc(COCC(Cc2ccccc2)N2CCN(C(=O)c3ccc(C(F)(F)F)cc3)CCC2=O)c1 (configuration not stated)	0	0	0	0	57	0	0	-
COC(=O)c1c(NC(=O)c2ccccc2)sc2c1CC(C)(C)NC2(C)C	0	0	0	0	0	0	-	-
O=c1[nH]c(=O)n(-c2ccc(F)cc2)c2c1C(C(F)(F)F)(C(F)(F)F)N=C(c1ccc(F)cc1)N2	0	0	0	0	53	0	0	68
CN(CC(=O)NC(=O)NC1CCCCC1)Cc1ccccc1	-	0	-	-	0	0	-	-
CCC(=O)Oc1ccc2ccccc2c1CNC(=O)c1ccccc1	0	0	0	0	55	0	0	-
Clc1ccc(C(c2ccccc2)N2CCNCC2)cc1 (configuration not stated)	0	0	0	0	62	0	47	76
COc1ccc(OC)c(C(=O)Cn2nnc3ccccc3c2=O)c1	0	0	0	0	0	0	-	-
Cc1cc(C)n(-c2nc3sc4c(c3c(=O)[nH]2)CCCC4)n1	0	-	0	0	-	-	-	-
COc1cc(/C=C(\C#N)c2nc3ccccc3[nH]2)cc(Br)c1OCc1ccc(F)cc1	0	0	0	0	75.0	0	0	39.2
CCOC(=O)[C@H]1[C@H]2COc3ccc(Cl)cc3[C@@H]2N2C(=O)c3ccc(Cl)cc3NC(=O)[C@@]12C	-	0	-	-	53	0	0	-
CCOc1cc(CNCCc2ccc(S(N)(=O)=O)cc2)cc(Cl)c1OCc1ccccc1	0	0	0	0	67	0	0	53
CC[C@H]1CC2CN3CCc4c([nH]c5c([C@H]6C[C@H]7[C@H](CC)CN(C)[C@@H](Cc8c6[nH]c6ccccc86)[C@H]7C(=O)OC)c(OC)ccc45)C(C(=O)OC)(C2)C13	-	0	-	0	93	0	83	37
Cc1cc(C)cc(OCC(=O)Nc2nc(-c3cccnc3)cs2)c1	0	0	0	0	78	0	0	-
COc1ccc(C(=O)N[C@H](C(=O)NCc2ccco2)C(C)C)cc1	0	0	0	0	0	0	-	-
CS(=O)(=O)c1ccc2nc(NC(=O)CCS(=O)(=O)c3ccccc3)sc2c1	0	0	0	0	78	0	73	84
Cc1ccc(NC(=O)Nc2ccccc2)cc1[N+](=O)[O-]	0	0	0	0	0	0	-	-
